Test results: ChEMBL document CHEMBL3751740, “New MKLP-2 inhibitors in the paprotrain series: Design, synthesis and biological evaluations” (Bioorg Med Chem, 2016)

What was measured:
[1] = molecular target: T1, Chromosome-associated kinesin KIF4A (Homo sapiens) (UniProt O95239); assay: Inhibition of porcine brain microtubule-stimulated human recombinant GST-tagged Kif4A ATPase activity at 15 uM by microplate reader in presence of Mg2+ ATP relative to control
T1 sequence (whole entry): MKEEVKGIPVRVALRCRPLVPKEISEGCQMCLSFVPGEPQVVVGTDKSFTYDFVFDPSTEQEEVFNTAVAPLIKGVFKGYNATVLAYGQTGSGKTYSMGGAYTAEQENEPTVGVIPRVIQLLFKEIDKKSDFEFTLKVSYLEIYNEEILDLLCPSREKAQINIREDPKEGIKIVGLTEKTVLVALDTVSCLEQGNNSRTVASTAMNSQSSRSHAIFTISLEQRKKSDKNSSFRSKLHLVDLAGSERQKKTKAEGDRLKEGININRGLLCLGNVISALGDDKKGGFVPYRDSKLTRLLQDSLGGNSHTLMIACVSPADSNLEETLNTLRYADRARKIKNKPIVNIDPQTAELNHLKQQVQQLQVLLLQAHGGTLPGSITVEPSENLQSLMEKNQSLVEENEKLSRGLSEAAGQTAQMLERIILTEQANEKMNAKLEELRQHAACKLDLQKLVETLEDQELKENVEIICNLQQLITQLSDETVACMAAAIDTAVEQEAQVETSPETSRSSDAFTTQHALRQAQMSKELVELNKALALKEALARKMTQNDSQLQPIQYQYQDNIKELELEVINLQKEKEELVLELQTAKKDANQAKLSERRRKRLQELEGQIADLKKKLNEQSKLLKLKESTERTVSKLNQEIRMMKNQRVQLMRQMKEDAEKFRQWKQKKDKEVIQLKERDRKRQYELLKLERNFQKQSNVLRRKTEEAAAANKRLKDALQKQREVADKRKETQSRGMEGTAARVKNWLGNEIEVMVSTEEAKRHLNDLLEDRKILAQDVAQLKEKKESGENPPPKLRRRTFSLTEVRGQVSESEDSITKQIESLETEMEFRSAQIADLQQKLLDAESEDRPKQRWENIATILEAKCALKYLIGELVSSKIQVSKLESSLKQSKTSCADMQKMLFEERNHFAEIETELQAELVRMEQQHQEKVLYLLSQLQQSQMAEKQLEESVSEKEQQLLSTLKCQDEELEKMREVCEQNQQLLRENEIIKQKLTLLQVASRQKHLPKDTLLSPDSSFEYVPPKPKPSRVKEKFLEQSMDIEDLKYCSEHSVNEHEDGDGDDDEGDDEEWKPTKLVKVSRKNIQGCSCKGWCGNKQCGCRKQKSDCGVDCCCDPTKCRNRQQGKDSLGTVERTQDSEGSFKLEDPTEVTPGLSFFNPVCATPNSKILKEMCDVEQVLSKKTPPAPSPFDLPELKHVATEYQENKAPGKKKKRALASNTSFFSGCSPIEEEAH
In short: (§1)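 Each kinesin motor domain was tested against MT-stimulated ATPase at 22 °C in triplicate, with compounds at 15 µM. Buffer was 7.5 mM PIPES-NaOH pH 7.0 with MgCl2, Taxol, ELIPA reagents and 1.25 mg/mL MTs. Reactions were started with 1 mM Mg2+ATP and read kinetically at 360 nm. Monastrol and AMP-PNP (1 mM) were the controls.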

[2] = molecular target: T2, Kinesin-like protein KIF11 (Homo sapiens) (UniProt P52732); assay: Inhibition of porcine brain microtubule-stimulated human recombinant GST-tagged Eg5 ATPase activity at 15 uM by microplate reader in presence of Mg2+ ATP relative to control; in short: as §1
T2 sequence (whole entry): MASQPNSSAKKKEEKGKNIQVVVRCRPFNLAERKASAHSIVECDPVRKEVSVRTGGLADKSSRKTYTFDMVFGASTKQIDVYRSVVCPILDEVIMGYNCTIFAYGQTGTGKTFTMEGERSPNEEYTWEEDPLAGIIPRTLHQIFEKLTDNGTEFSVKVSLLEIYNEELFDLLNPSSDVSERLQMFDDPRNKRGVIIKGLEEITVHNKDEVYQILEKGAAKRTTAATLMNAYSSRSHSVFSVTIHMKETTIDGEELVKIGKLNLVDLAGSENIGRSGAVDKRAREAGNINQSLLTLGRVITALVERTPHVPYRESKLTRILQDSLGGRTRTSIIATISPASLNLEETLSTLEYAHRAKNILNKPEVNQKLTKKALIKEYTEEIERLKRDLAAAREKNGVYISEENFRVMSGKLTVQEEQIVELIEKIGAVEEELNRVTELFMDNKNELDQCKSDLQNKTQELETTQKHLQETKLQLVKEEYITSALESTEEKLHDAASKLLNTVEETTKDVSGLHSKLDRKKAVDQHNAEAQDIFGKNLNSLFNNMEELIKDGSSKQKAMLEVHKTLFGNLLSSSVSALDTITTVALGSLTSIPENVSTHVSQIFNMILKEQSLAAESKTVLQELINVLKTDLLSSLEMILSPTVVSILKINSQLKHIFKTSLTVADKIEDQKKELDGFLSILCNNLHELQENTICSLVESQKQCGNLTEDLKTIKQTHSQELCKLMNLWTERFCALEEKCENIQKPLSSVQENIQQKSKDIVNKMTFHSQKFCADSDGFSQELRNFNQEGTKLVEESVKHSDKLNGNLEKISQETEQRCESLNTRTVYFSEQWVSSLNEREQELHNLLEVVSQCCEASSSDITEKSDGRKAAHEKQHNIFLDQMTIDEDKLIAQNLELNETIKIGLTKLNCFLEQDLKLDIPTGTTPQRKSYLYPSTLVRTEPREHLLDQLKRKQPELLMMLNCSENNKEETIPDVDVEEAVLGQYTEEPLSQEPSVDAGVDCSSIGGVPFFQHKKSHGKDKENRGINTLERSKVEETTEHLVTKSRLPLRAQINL

[3] = molecular target: Centromere-associated protein E (Homo sapiens) (UniProt Q02224); assay: Inhibition of porcine brain microtubule-stimulated human recombinant GST-tagged CENP-E ATPase activity at 15 uM by microplate reader in presence of Mg2+ ATP relative to control; in short: as §1
Chain of Centromere-associated protein E (Homo sapiens) (Q02224 whole entry): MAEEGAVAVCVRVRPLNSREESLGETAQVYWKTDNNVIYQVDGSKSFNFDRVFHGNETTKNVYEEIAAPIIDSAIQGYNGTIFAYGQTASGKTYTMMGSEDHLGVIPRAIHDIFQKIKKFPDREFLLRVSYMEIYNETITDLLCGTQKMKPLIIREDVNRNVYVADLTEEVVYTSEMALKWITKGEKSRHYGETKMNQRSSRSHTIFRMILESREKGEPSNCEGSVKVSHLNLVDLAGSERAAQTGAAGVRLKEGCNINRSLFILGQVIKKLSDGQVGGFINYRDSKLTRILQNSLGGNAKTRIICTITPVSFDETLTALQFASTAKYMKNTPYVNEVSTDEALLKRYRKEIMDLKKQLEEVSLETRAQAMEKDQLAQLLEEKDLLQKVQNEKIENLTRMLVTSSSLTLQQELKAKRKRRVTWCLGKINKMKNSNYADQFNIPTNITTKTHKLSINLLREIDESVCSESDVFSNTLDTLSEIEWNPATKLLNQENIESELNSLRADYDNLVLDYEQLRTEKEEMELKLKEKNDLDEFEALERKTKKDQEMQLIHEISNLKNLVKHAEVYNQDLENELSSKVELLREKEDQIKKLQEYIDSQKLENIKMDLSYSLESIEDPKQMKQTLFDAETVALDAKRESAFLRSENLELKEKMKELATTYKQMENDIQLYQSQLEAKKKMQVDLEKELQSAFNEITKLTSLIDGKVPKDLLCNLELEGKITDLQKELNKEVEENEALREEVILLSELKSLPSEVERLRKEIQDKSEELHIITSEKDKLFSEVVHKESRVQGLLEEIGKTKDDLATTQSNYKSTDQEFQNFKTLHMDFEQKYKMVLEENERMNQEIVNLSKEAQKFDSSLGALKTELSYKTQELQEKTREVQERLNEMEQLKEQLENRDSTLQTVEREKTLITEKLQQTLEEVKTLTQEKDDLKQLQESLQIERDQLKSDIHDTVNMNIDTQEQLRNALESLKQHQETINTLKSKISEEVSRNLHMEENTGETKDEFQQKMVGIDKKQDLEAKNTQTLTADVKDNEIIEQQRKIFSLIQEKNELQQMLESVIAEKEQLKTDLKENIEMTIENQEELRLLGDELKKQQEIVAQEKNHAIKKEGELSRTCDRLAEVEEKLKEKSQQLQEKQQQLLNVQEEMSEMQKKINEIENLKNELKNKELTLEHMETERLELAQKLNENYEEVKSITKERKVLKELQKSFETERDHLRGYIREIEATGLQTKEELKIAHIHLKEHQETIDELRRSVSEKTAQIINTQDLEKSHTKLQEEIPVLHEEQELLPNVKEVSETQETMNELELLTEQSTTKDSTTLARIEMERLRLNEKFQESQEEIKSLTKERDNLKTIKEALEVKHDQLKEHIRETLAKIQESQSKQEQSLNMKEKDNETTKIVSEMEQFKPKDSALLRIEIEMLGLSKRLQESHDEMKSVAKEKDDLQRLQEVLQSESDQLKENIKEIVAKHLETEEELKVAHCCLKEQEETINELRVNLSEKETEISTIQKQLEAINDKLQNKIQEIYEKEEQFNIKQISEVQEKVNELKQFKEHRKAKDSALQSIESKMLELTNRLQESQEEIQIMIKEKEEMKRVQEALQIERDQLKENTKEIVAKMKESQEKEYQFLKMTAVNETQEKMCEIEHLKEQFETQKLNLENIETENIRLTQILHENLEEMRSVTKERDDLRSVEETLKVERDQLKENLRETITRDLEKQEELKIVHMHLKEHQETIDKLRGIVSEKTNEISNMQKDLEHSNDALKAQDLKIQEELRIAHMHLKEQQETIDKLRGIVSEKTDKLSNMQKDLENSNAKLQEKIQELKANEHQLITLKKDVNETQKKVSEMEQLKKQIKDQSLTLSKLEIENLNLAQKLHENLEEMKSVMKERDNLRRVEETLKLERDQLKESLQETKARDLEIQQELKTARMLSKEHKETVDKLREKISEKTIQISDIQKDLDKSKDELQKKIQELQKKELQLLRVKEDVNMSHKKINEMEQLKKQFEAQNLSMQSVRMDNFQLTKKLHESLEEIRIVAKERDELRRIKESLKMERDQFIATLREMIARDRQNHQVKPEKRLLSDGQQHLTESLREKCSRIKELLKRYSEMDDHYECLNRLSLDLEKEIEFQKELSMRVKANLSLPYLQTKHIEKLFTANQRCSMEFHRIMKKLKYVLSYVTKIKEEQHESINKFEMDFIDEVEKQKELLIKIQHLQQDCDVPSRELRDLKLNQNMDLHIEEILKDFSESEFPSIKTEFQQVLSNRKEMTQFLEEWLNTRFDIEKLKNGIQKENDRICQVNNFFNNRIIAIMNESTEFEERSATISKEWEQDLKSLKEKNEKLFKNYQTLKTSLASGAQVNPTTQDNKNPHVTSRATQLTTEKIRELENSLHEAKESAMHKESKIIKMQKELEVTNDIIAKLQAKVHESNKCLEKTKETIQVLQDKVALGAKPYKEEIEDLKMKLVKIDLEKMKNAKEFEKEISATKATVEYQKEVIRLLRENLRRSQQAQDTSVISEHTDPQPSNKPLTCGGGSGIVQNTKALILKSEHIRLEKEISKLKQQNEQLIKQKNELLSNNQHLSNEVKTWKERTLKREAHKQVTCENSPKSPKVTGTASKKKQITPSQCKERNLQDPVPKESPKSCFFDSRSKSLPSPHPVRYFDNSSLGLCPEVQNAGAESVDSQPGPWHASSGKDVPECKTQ

SMILES	inhibition [1]	inhibition [2]	inhibition [3]
N#C/C(=C\c1ccc2c(c1)OCO2)c1c[nH]c2ccccc12	< 20%	< 20%	< 20%
COc1ccc2c(/C(C#N)=C/c3cccnc3)c[nH]c2c1	< 20%	< 20%	< 20%
N#C/C(=C\c1cccnc1)c1c[nH]c2ccc(OCc3ccccc3)cc12	< 20%	< 20%	< 20%
COc1ccc2[nH]cc(/C(C#N)=C/c3cccnc3)c2c1	< 20%	< 20%	< 20%
CCOC(=O)C1=C(C)NC(=S)NC1c1cccc(O)c1 (stereo not drawn)	< 20%	> 30%	< 20%
COc1cccc2[nH]cc(/C(C#N)=C/c3cccnc3)c12	< 20%	< 20%	< 20%
